According to ChEMBL document CHEMBL1123990, “The in vitro dental plaque inhibitory properties of a series of N-[1-alkyl-4(1H)-pyridinylidene]alkylamines” (1988):
In brackets after ≈: the same amount, converted by molar mass. Activity calls are given as the source filed them. The calls are words filed in the database; no cut-off is given here.

How the values were obtained:
Actinomyces viscosus [1] = assay: Plaque bactericidal index against Actinomyces viscosus M-100 measured as chlorohexidine coefficient; assay type: functional
Summary of the method: (§1)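 Hydroxylapatite-grown plaques were exposed once daily for 2 min to varying concentrations of agent until the organisms were killed. The highest level tested was 0.2% w/v for 5 days. Tests were run in duplicate. PBI is the concentration (mM) × duration (min) × frequency (days) needed for plaque kill. CC is the chlorhexidine PBI divided by the test-agent PBI.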

Streptococcus sobrinus [2] = assay: Plaque bactericidal index against Streptococcus sobrinus 6715-13 measured as chlorohexidine coefficient; assay type: functional; summary of the method: as §1
Streptococcus sobrinus [3] = assay: Minimal bactericidal concentration against Streptococcus sobrinus 6715-13; assay type: functional
Summary of the method: (§2)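 Plaques were grown on standardized ceramic hydroxylapatite plates and immersed once in agent for 30 min. They were rinsed with sterile distilled water, moved to fresh broth and incubated anaerobically at 37 °C. Kill meant no further culture acid production, no turbidity change, and no growth when 48-h post-treatment plaque samples were subcultured. Tests were run in duplicate.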

Streptococcus sobrinus [4] = assay: Chlorohexidine coefficient for Streptococcus sobrinus 6715-13; assay type: functional; summary of the method: as §1
Actinomyces viscosus [5] = assay: Chlorohexidine coefficient for Actinomyces viscosus M-100; assay type: functional; summary of the method: as §1
Streptococcus sobrinus [6] = assay: Minimal bactericidal concentration against Streptococcus sobrinus 6715-13.; assay type: functional; summary of the method: as §2
Streptococcus sobrinus [7] = assay: Plaque bactericidal index against Streptococcus sobrinus 6715-13 measured as chlorohexidine coefficient; d=Not bactericidal at highest concentration tested (0.2% w/v, 2min, 5 days); assay type: functional, organism-based; summary of the method: as §1
Actinomyces viscosus [8] = assay: Plaque bactericidal index against Actinomyces viscosus M-100 measured as chlorohexidine coefficient; d=Not bactericidal at highest concentration tested (0.2% w/v, 2min, 5 days); assay type: functional, organism-based; summary of the method: as §1
Actinomyces viscosus [9] = assay: Plaque bactericidal index against Actinomyces viscosus M-100 measured as chlorohexidine coefficient; not bactericidal at highest concentration tested (0.2% w/v, 2min, 5 days); assay type: functional, organism-based; summary of the method: as §1
Streptococcus sobrinus [10] = assay: Minimal bactericidal concentration against d Streptococcus sobrinus 6715-13; Not active at 20 mM; assay type: functional, organism-based; summary of the method: as §2

Row | SMILES | PBI (Actinomyces viscosus [1]) | PBI (Streptococcus sobrinus [2]) | MBC (Streptococcus sobrinus [3]) | CC (Streptococcus sobrinus [4]) | CC (Actinomyces viscosus [5]) | MBC (Streptococcus sobrinus [6]) | PBI (Streptococcus sobrinus [7]) | PBI (Actinomyces viscosus [8]) | PBI (Actinomyces viscosus [9]) | MBC (Streptococcus sobrinus [10])
1 | CCCCCCCCN=c1ccn(Cc2ccc(Cl)cc2)cc1.Cl | 5.4 | 10.9 | 270 µM | 2.3 | 3.6 |  |  |  |  | 
2 | CCCCCCCCCn1ccc(=NCCCCCCCC)cc1.Cl | 13.3 | 13.3 | 1350 µM | 1.9 | 1.4 |  |  |  |  | 
3 | CCCCCCCn1ccc(=NCCCCCC)cc1.Cl | 6.4 | 12.8 |  | 2 | 3 | 1600 µM |  |  |  | 
4 | Br.CCCCCCCCn1ccc(=NCCCCCCC)cc1 | 10.4 | 10.4 | 1300 µM | 2.5 | 1.8 |  |  |  |  | 
5 | CCCCCCCCCn1ccc(=NCCCCCCC)cc1.Cl | 11.3 | 8.5 | 1410 µM | 3 | 1.7 |  |  |  |  | 
6 | CCCCCCCCCCCCCCN=c1ccn(Cc2ccccc2)cc1 |  |  | 240 µM (≈ 91.3 µg/mL) |  |  |  | Not bactericidal | Not bactericidal |  | 
7 | CCCCCCCCCCN=c1ccn(CCCCC)cc1.Cl | 5.9 | 3 | 290 µM | 8.5 | 3.2 |  |  |  |  | 
8 | Br.CCCCC(CC)CN=c1ccn(CC(CC)CCCC)cc1 (stereo unspecified) | 20 | 20 | 1250 µM | 1.3 | 1 |  |  |  |  | 
9 | Br.CCCCCCCCCN=c1ccn(CCCCCCC)cc1 | 10 | 10 | 1250 µM | 2.5 | 1.9 |  |  |  |  | 
10 | CCCCCCCCCN=c1ccn(CCCCCC)cc1.Cl | 2.9 | 2.9 | 290 µM | 8.8 | 6.6 |  |  |  |  | 
11 | CCCCCCCN=c1ccn(CCCCCC)cc1.Cl | 6.4 | 12.8 | 1600 µM | 2 | 3 |  |  |  |  | 
12 | CCCCCCCCCn1ccc(=NCCCCCC)cc1.Cl | 8.8 | 2.9 | 290 µM | 8.8 | 2.2 |  |  |  |  | 
13 | Br.CCCCCCCCN=c1ccn(CCCCCCC)cc1 | 7.8 | 7.8 | 1300 µM | 3.3 | 2.5 |  |  |  |  | 
14 | CN=c1ccn(C)cc1 |  |  |  |  |  |  | Not bactericidal |  | Not bactericidal | inactive
